Laboratory results taken from ChEMBL document CHEMBL1124328, “Hypoxia-selective antitumor agents. 1. Relationships between structure, redox properties and hypoxia-selective cytotoxicity for 4-substituted derivatives of nitracrine” (J Med Chem, 1989).

What was measured:
[1] = Equilibrium constant measured by the pulse radiolysis at pH 7; assay type: ADME
Method in brief: (§1)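 Pulse radiolysis on a 1.8 MV linac (ca. 3 Gy in 0.2 μs) of solutions at 21 °C in a 2-cm pathlength cell, buffered at pH 7 with 2 mM sodium phosphate. Dose was set by aerated 10 mM KSCN absorbance at 472 nm. The equilibrium constant K for ArNO₂/ArNO₂•⁻ versus benzylviologen came from radical ratios over various substrate concentrations. E(1) was derived from K relative to E(BV²⁺/BV•⁺).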

[2] = Relative lipophilicity of the compound; assay type: physicochemical; conditions: octanol/water
[3] = Dissociation constant of the compound; assay type: physicochemical
[4] = Ratio of cytotoxicity determined in air to that of cytotoxicity determined in N2 was measured under aerobic conditions to hypoxic conditions by the clonogenic assay against Chinese hamster ovary (subline AA8) cells; assay type: cell-based, Cricetulus griseus; conditions: subline AA8 (CHO-AA8)
Method in brief: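 Clonogenic survival of plateau-phase AA8 cells in stirred suspension at 37 °C. Cells and drug were pre-gassed separately for 45 min with 5% CO₂ in air or in N₂, then mixed using a gas-purged syringe. Plating efficiency was sampled over up to 3 h. Drug levels were chosen to give similar killing rates under both gases. Ratio = CT₁₀(air)/CT₁₀(N₂), where CT₁₀ is concentration × time for 10% survival.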

[5] = system: Nucleic Acid; assay: Logarithm of association constant for binding to poly[d(A-T)], determined by ethidium displacement; assay type: nucleic-acid assay
Method in brief: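 Ethidium displacement assay with poly[d(A-T)], giving log association constant. No quenching corrections were applied.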

[6] = Cytotoxicity was measured under aerobic conditions by the clonogenic assay against Chinese hamster ovary (subline AA8) cells; assay type: cell-based, Cricetulus griseus; design: unit not given here
Method in brief: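 CHO AA8 cells were grown in alpha MEM with 10% FCS, then taken to unfed plateau phase in spinner flasks (1.0–1.3 × 10⁶ cells/mL). Cells were resuspended in 5% FCS medium, and cells and drug were pre-equilibrated separately for 45 min at 37 °C under flowing 5% CO₂ in air. Exposure was as stirred suspension for up to 3 h, with plating efficiency sampled over time. CT₁₀ is the concentration × time giving 10% survival.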

[7] = Compound''s one-electron reduction potential (E(1)) has been measured by radiolysis at pH 7; method in brief: as §1
[8] = Compound's one-electron reduction potential (E(1)) has been measured by radiolysis at pK1
Method in brief: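 Calculated from E(1) measured at pH 7 using the paper's pH-dependence expression. Side-chain pKa values (pK2, pKr2) were assumed equal for all derivatives, and the acridine radical pKa was assumed 4.3 pH units above pK1.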

[9] = Dissociation constant was determined; assay type: physicochemical

K [1] [M⁻¹] | Rm [2] | pKa [3] | Log K [5] | E [7] [mV] | E [8] [mV] | Log Ke [5] | pKa [9] | SMILES | selectivity ratio [4] | CT10 [6]
1.9 | -0.88 | 6.61 | 6.76 M-1 | -361 | -346 |  |  | COc1ccc([N+](=O)[O-])c2c(NCCCN(C)C)c3ccccc3nc12 | 16 | 22
2.4 | -0.46 | 5.41 | 6.15 M-1 | -354 | -277 |  |  | CN(C)CCCNc1c2ccccc2nc2c(F)ccc([N+](=O)[O-])c12 | 5.3 | 2
8.8 | -0.76 | 6.29 | 7.23 M-1 | -321 | -292 |  |  | Cc1ccc([N+](=O)[O-])c2c(NCCCN(C)C)c3ccccc3nc12 | 10 | 2
175 |  |  | 6.06 M-1 | -244 | -164 |  | 5.35 | COC(=O)c1ccc([N+](=O)[O-])c2c(NCCCN(C)C)c3ccccc3nc12 | 0.32 | 8

Further lines, the molecule ahead of its results:

SMILES | K [1] [M⁻¹] | Rm [2] | pKa [3] | Log K [5] | E [7] [mV] | E [8] [mV] | Log Ke [5] | pKa [9] | selectivity ratio [4] | CT10 [6]
CN(C)CCCNc1c2ccccc2nc2cccc([N+](=O)[O-])c12 [NITRACRINE] | 18 | -0.85 | 6.21 | 6.92 M-1 | -303 | -270 |  |  | 9.9 | 0.47
CC(=O)OCCN(CCOC(C)=O)c1ccc([N+](=O)[O-])c2c(NCCCN(C)C)c3ccccc3nc12 | 11.7 | -0.29 | 6.2 | 6.5 M-1 | -314 | -280 |  |  | 11.5 | 575
CN(C)CCCNc1c2ccccc2nc2c(N(C)C)ccc([N+](=O)[O-])c12 | 5.3 | -0.63 | 6.47 | 7.11 M-1 | -334 | -314 |  |  | 16 | 720
CN(C)CCCNc1c2ccccc2nc2c(Cl)ccc([N+](=O)[O-])c12 | 7 | -0.25 | 5 | 5.95 M-1 | -325 | -225 |  |  | 13.6 | 0.68
CN(C)CCCNc1c2ccccc2nc2c(N(CCO)CCO)ccc([N+](=O)[O-])c12 |  | -0.74 | 6.53 |  |  |  | 6.73 M-1 |  | 6 | 540
